In ChEMBL document CHEMBL1126605, “Antitumor agents. 139. Synthesis and biological evaluation of thiocolchicine analogs 5,6-dihydro-6(S)-(acyloxy)- and 5,6-dihydro-6(S)-[(aroyloxy)methyl]-1,2,3-trimethoxy-9-(methylthio)-8H- cyclohepta[a]naphthalen-8-ones as novel cytotoxic and antimitotic agents” (J Med Chem, 1993):
pEC50, pIC50: −log10 of the molar value.

How the values were obtained:
[1] = tested on: HCT-8; assay: Cytotoxicity against human solid tumor Colon carcinoma HCT-8 cell line; type: functional; conditions: read-out: ED50 (the source's name)
[2] = tested on: KB; assay: Cytotoxicity against human solid tumor nasopharyngeal carcinoma KB cell line; type: functional; conditions: read-out: ED50 (the source's name)
[3] = tested on: P388; assay: (§1) Cytotoxicity against murine P388 leukemia cell line; type: functional; conditions: Mus musculus, read-out: ED50 (the source's name)
[4] = tested on: RPMI-7951; assay: cells; type: functional; conditions: Homo sapiens, read-out: ED50 (the source's name)
[5] = tested on: TE-671; assay: Cytotoxicity against human central nervous system carcinoma TE671 cell line; type: functional; conditions: read-out: ED50 (the source's name)
[6] = target: T1, Tubulin (Bos taurus, UniProt Q6B856+Q862L2+Q862F3); assay: Inhibition of tubulin polymerization with preincubation for 15 minutes at 37 degree Centigrade prior to addition of the GTP required for polymerization; type: functional
[7] = tested on: A549; assay: Cytotoxicity against human solid tumor lung carcinoma A549 cell line; type: functional; conditions: read-out: ED50 (the source's name)
[8] = target: Tubulin (Bos taurus) (UniProt Q6B856+Q862L2+Q862F3); conditions: at 5 µM
[9] = tested on: Burkitts lymphoma cell; assay: Growth inhibition on human burkitt lymphoma cells after 36 h; type: functional, cell-based
[10] = tested on: P388; assay: as §1; type: functional, Homo sapiens; conditions: Mus musculus, read-out: ED50 (the source's name)
[11] = target: T1, Tubulin; assay: Evaluated for the inhibition of tubulin polymerization without pre-incubation; type: functional
[12] = target: T1, Tubulin; assay: Compound was evaluated for the inhibition of tubulin polymerization without pre-incubation; type: functional
Summary of the method: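 Drug, tubulin and the GTP needed for polymerization were all mixed before the reaction mixtures were incubated at 37 °C, with no drug–tubulin preincubation. IC50 is the drug concentration inhibiting polymerization, given ± SD from at least three experiments per compound.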

SMILES	pEC50 [1]	pEC50 [2]	pEC50 [3]	pEC50 [4]	pEC50 [5]	IC50 [6] [nM]	pEC50 [7]	inhibition [8] [%]	pIC50 [9]	pEC50 [10]	IC50 [11] [nM]	EC50 [7] [µg/mL]	IC50 [12] [nM]
COc1cc2c(c(OC)c1OC)-c1ccc(SC)c(=O)cc1[C@@H](COC(=O)c1ccc(F)cc1)C2	5.70	5.97	7.09	6.03	5.90	> 40000	5.80	0	–	–	–	–	–
COc1cc2c(c(OC)c1OC)-c1ccc(SC)c(=O)cc1[C@@H](COC(=O)c1ccc([N+](=O)[O-])cc1)C2	5.25	7.89	8.00	6.94	8.00	6600	5.37	78	7.70	–	–	–	–
COc1cc2c(c(OC)c1OC)-c1ccc(OC)c(=O)cc1[C@@H](NC(C)=O)CC2 [COLCHICINE]	6.76	8.70	–	9.00	9.00	–	7.74	–	7.30	7.00	–	–	–
CCC(=O)OC[C@H]1Cc2cc(OC)c(OC)c(OC)c2-c2ccc(SC)c(=O)cc21	6.79	7.03	8.10	10.03	9.92	3400	6.66	83	–	–	–	–	–
COc1cc2c(c(OC)c1OC)-c1ccc(SC)c(=O)cc1[C@@H](COC(C)=O)C2	5.24	6.88	7.02	6.84	5.88	3400	5.71	56	–	–	–	–	–
C=C1Cc2cc(OC)c(OC)c(OC)c2-c2ccc(SC)c(=O)cc21	6.71	6.85	7.66	10.08	10.08	2400	6.60	91	–	–	2800	–	–
COc1cc2c(c(OC)c1OC)-c1ccc(SC)c(=O)cc1[C@@H](COC(=O)c1cccc(F)c1)C2	6.79	6.96	6.85	7.00	10.70	> 40000	7.10	0	–	–	–	–	–
COc1ccc(C(=O)OC[C@H]2Cc3cc(OC)c(OC)c(OC)c3-c3ccc(SC)c(=O)cc32)cc1	5.48	6.09	6.86	6.09	8.70	> 40000	–	0	–	–	–	> 10	–
COc1cc2c(cc1O)CCc1cc(OC)c(OC)c(OC)c1-2	–	–	–	–	–	–	–	–	–	–	–	–	> 100000
COc1cc2c(c(OC)c1OC)-c1ccc(SC)c(=O)cc1[C@@H](COC(=O)c1cccc([N+](=O)[O-])c1)C2	7.72	5.98	5.98	5.96	6.03	> 40000	5.83	0	6.22	–	–	–	–
CCOC(=O)OC[C@H]1Cc2cc(OC)c(OC)c(OC)c2-c2ccc(SC)c(=O)cc21	6.75	7.96	7.80	12.00	12.00	3700	12.00	60	–	–	4300	–	–
COc1cc2c(c(OC)c1OC)-c1ccc(SC)c(=O)cc1[C@@H](COC(=O)c1ccc(Br)cc1)C2	5.04	7.04	6.96	6.96	6.89	> 40000	4.77	2	–	–	–	–	–
COc1cc2c(c(OC)c1OC)-c1ccc(SC)c(=O)cc1[C@@H](COC(=O)c1cccc(C#N)c1)C2	5.24	6.86	7.00	6.20	5.81	> 40000	5.09	0	–	–	–	–	–
COc1cc2c(c(OC)c1OC)-c1ccc(SC)c(=O)cc1[C@@H](COC(=O)c1ccccc1F)C2	5.19	6.96	7.92	7.40	6.89	3000	6.85	91	–	–	3800	–	–
CC(C)n1cnc2c(Nc3ccc(Br)cc3)nc(N3CCC[C@@H]3CO)nc21	6.80	6.84	6.84	6.87	7.59	3600	6.62	53	7.22	–	3700	–	–
CCCC(=O)OC[C@H]1Cc2cc(OC)c(OC)c(OC)c2-c2ccc(SC)c(=O)cc21	5.52	9.89	10.05	10.66	7.64	4500	5.86	46	–	–	–	–	–
COc1cc2c(ccc3cc(OC)c(OC)c(OC)c32)cc1O	–	–	–	–	–	–	–	–	–	–	–	–	100000
